Test results: ChEMBL document CHEMBL1914401, “Aminothiazoles as γ-secretase modulators” (Bioorg Med Chem Lett, 2011)
Active and inactive are the calls of the source. The rule behind the calls is not given here.

Tests used:
Mus musculus [1] = assay: Antialzheimer activity in transgenic mouse overexpressing APP Swedish FAD mutant assessed as reduction in amyloid beta-42 level in brain at 30 mg/kg, po; assay type: functional, organism-based; design: dose 30 mg/kg
Method in brief: (§1)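 Transgenic mice about 3 months old, overexpressing APP-Swe under the mouse Thy-1 promoter, were dosed orally. Brains were taken 4 h later and homogenized in 1% DEA. Brain Aβ42 was quantified by LP ECL, and brain compound exposure was measured by LC–MS/MS.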

[2] = Oral bioavailability in transgenic mouse overexpressing APP Swedish FAD mutant at 7.2 mg/kg; assay type: ADME, organism-based; conditions: in vivo
Method in brief: (§2)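 Mouse pharmacokinetics used an iv dose of 0.7 mg/kg and a po dose of 7.2 mg/kg. Compound levels in plasma and brain were determined by LC–MS/MS over 0–24 h.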

Gamma-secretase [3] = assay: Inhibition of gamma secretase in human H4 cells overexpressing human APP assessed as reduction in amyloid beta-42 secretion after 22 hrs; assay type: cell-based
Method in brief: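 Human neuroglioma H4 cells overexpressing human APP were seeded at 30,000 cells/well in IMDM with 10% FCS and […] hygromycin B, then held 2 h at 37 °C, 5% CO2. Test agents were given as a ten-point 1:1 serial dilution in IMDM without FCS, with final Me2SO 0.4%, for 22 h. Secreted Aβ42 in the supernatant was measured by bead ECL sandwich (biotin-6E10 capture, ruthenylated BAP15 detection, 3 h RT). IC50 was taken from the dose-response curve.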

Cytochrome P450 2D6 = Cytochrome P450 2D6 (Homo sapiens, UniProt P10635); assay: Inhibition of CYP2D6; assay type: ADME
[4] = Plasma clearance in transgenic mouse overexpressing APP Swedish FAD mutant at 7.2 mg/kg, po and 0.7 mg/kg, iv; assay type: ADME, organism-based; method in brief: as §2
[5] = Volume of distribution at steady state in transgenic mouse overexpressing APP Swedish FAD mutant at 7.2 mg/kg, po and 0.7 mg/kg, iv; assay type: ADME, organism-based; conditions: in vivo, read-out: Vdss; method in brief: as §2
[6] = Half life in transgenic mouse overexpressing APP Swedish FAD mutant at 7.2 mg/kg, po and 0.7 mg/kg, iv; assay type: ADME, organism-based; conditions: in vivo; method in brief: as §2
[7] = Ratio of drug level in brain to plasma in transgenic mouse overexpressing APP Swedish FAD mutant at 7.2 mg/kg, po and 0.7 mg/kg, iv; assay type: ADME, organism-based; conditions: read-out: BPR; method in brief: as §2
Mus musculus [8] = assay: Antialzheimer activity in po dosed transgenic mouse overexpressing APP Swedish FAD mutant assessed as reduction in amyloid beta-42 level in brain measured after 4 hrs; assay type: functional; method in brief: as §1
Mus musculus [9] = assay: Antialzheimer activity in transgenic mouse overexpressing APP Swedish FAD mutant assessed as reduction in amyloid beta-42 level in brain at 100 mg/kg, po; assay type: functional; method in brief: as §1
Cytochrome P450 3A4 = Cytochrome P450 3A4 (Homo sapiens, UniProt P08684); assay: Inhibition of CYP3A4; assay type: ADME
Mus musculus [10] = assay: Antialzheimer activity in transgenic mouse overexpressing APP Swedish FAD mutant assessed as reduction in amyloid beta-42 level in brain at 150 mg/kg, po after 4 hrs; assay type: functional; design: scale not given: the % may be the effect or the level left; method in brief: as §1
Mus musculus [11] = assay: Antialzheimer activity in transgenic mouse overexpressing APP Swedish FAD mutant assessed as reduction in amyloid beta-42 level in brain at 150 mg/kg, po after 7 hrs; assay type: functional; design: scale not given: the % may be the effect or the level left
Method in brief: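 Oral dosing was given to APP-Swe transgenic mice (Thy-1 promoter) about 3 months old. Brain homogenates in 1% DEA were analysed by LP ECL for Aβ42.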

[12] = Fraction unbound in transgenic mouse overexpressing APP Swedish FAD mutant; assay type: ADME, organism-based; conditions: in vivo
[13] = Inhibition of gamma secretase in rat primary neurons assessed as reduction in amyloid beta-42 secretion
Mus musculus [14] = assay: Antialzheimer activity in transgenic mouse overexpressing APP Swedish FAD mutant assessed as reduction in amyloid beta-42 level in brain at 100 mg/kg, po after 4 hrs; assay type: functional, organism-based; design: dose 100 mg/kg; method in brief: as §1
[15] = molecular target: Inosine-5'-monophosphate dehydrogenase 2 (Homo sapiens, UniProt P12268); assay: Inhibition of IMPDH2
Gamma-secretase [16] = assay: Inhibition of gamma secretase in human H4 cells overexpressing human APP assessed as reduction in amyloid beta-40 secretion after 22 hrs; assay type: cell-based
Method in brief: (§3)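 Human H4 neuroglioma cells overexpressing human APP were plated at 30,000 cells/well in IMDM with 10% FCS and […] hygromycin B, and incubated 2 h at 37 °C, 5% CO2. Compounds were added as a ten-point 1:1 serial dilution series in FCS-free IMDM, with final Me2SO 0.4%, for 22 h at 37 °C. The culture supernatant was then assayed.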

Gamma-secretase [17] = assay: Modulation of gamma secretase in human H4 cells overexpressing human APP assessed as increase in amyloid beta-38 secretion after 22 hrs; assay type: cell-based; method in brief: as §3
[18] = molecular target: Gamma-secretase (Homo sapiens) (UniProt Q96BI3+Q9NZ42+Q8WW43+P49768+Q92542+P49810); assay: Modulation of gamma secretase in human H4 cells overexpressing human APP assessed as effect on total amyloid beta up to 20 uM after 22 hrs; assay type: cell-based; method in brief: as §3
[19] = Modulation of gamma secretase in cell-based assay assessed as change in notch protein level up to 25 uM

Sequence of Cytochrome P450 3A4 (P08684 whole entry): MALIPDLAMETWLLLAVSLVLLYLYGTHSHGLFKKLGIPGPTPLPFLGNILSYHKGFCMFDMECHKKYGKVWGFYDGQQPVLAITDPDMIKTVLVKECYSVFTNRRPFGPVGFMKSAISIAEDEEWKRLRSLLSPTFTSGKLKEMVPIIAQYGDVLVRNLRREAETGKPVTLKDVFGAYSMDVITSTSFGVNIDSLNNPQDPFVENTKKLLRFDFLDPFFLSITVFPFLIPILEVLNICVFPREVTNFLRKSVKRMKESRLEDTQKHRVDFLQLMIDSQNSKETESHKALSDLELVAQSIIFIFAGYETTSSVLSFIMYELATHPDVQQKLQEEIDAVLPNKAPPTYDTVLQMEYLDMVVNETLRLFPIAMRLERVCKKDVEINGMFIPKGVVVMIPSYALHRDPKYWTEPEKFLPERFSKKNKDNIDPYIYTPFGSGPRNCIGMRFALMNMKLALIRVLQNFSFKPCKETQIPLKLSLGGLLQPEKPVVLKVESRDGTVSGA
Sequence of Cytochrome P450 2D6 (P10635 whole entry): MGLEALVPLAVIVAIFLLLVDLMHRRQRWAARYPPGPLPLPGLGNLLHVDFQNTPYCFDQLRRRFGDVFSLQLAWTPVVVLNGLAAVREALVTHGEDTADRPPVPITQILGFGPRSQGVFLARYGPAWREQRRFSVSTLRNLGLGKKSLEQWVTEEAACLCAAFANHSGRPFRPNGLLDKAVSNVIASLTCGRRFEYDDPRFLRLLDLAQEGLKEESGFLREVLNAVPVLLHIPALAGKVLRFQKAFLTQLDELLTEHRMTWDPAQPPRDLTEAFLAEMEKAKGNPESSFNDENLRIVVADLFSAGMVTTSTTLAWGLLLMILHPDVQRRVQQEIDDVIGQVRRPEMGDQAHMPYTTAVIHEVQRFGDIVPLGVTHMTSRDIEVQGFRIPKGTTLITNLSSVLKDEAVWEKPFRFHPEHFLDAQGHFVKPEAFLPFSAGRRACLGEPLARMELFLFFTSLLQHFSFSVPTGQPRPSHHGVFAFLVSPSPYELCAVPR

SMILES | IC50 (Gamma-secretase [3]) | IC50 (Cytochrome P450 2D6) | further results
COc1cc(Nc2nc3c(s2)CCCC3c2ccccc2)ccc1-n1cnc(C)c1 (stereo not drawn) | 44 nM | < 200 nM | Activity (Mus musculus [1]): Active; bioavailability [2]: 25%; clearance [4]: 18.3 mL/min/kg; Vd [5]: 4.6 L/kg; half-life [6]: 2.5 h; Kp [7]: 0.4; ED50 (Mus musculus [8]): 40 mg/kg
COc1cc(Nc2nc3c(s2)CCCC3c2ccccc2)ccc1-c1cnc(C)s1 (stereo not drawn) | 252 nM | < 500 nM | Activity (Mus musculus [9]): inactive
Cc1nc(C)c(-c2ccc(Nc3nc4c(s3)CCCC4c3ccccc3)cc2)o1 (stereo not drawn) | 127 nM | < 500 nM | 
COc1cc(N(Cc2ccccc2)c2nc(C)c(Cc3ccc(Cl)cc3)s2)ccc1-n1cnc(C)c1 | > 40000 nM | < 500 nM | 
c1ccc(C2CCCc3sc(Nc4ccc(-c5ccncc5)cc4)nc32)cc1 (stereo not drawn) | 319 nM | < 500 nM | Activity (Mus musculus [9]): inactive
COc1cc(Nc2nc3c(s2)CCCC3c2ccccc2)ccc1-c1nnc(C)o1 (stereo not drawn) | 999 nM | < 500 nM | 
Cc1cn(-c2ccc(Nc3nc4c(s3)CCCC4c3ccccc3)cc2O)cn1 (stereo not drawn) | 209 nM | < 500 nM | 
c1ccc(C2CCCc3sc(Nc4ccc(-n5cncn5)cc4)nc32)cc1 (stereo not drawn) | 5550 nM | < 500 nM | 
COc1ccc(Br)cc1-c1csc(Nc2ccc(-n3ccnc3)c(OC)c2)n1 | 789 nM | < 500 nM | IC50 (Cytochrome P450 3A4): < 200 nM
COc1ccc(Br)cc1-c1csc(Nc2ccc(-n3ccnc3)cc2)n1 | > 5000 nM | < 500 nM | IC50 (Cytochrome P450 3A4): < 200 nM
COc1cc(Nc2nc(C)c(Cc3cccc(Cl)c3)s2)ccc1-n1cnc(C)c1 | 214 nM | < 500 nM | Activity (Mus musculus [10]): 47%; Activity (Mus musculus [11]): 22%; Fu [12]: < 0.1%
Cc1nsc(-c2ccc(Nc3nc4c(s3)CCCC4c3ccccc3)cc2)n1 (stereo not drawn) | 651 nM | < 500 nM | 
Cc1cn(-c2ccc(Nc3nc4c(s3)CCCC4c3ccccc3)cc2C(F)(F)F)cn1 (stereo not drawn) | > 1250 nM | < 500 nM | 
COc1cc(Nc2nc3c(s2)CCCC3c2ccccc2)ccc1-c1sc(C)nc1C (stereo not drawn) | 212 nM | < 500 nM | 
Cc1ncc(C)c(-c2ccc(Nc3nc4c(s3)CCCC4c3ccccc3)cc2)n1 (stereo not drawn) | 2870 nM | < 500 nM | 
COc1cc(Nc2ncc(C(O)c3ccc(Cl)cc3)s2)ccc1-n1cnc(C)c1 (stereo not drawn) | 339 nM | < 500 nM | 
COc1cc(Nc2nc3c(s2)CCCC3c2ccccc2)ccc1-c1nc(C)no1 (stereo not drawn) | 3430 nM | < 500 nM | 

SMILES | IC50 (Gamma-secretase [3]) | IC50 (Cytochrome P450 2D6) | further results
COc1ccc(Br)cc1-c1csc(Nc2ccc(-n3cnc(C)c3)cc2)n1 | 880 nM | < 500 nM | IC50 (Cytochrome P450 3A4): 1200 nM
COc1cc(Nc2nc(C(C)(C)c3ccc(Cl)cc3)cs2)ccc1-n1cnc(C)c1 | 136 nM | < 500 nM | 
Cc1cn(-c2ccc(Nc3nc4c(s3)CCCC4c3ccccc3)cc2Cl)cn1 (stereo not drawn) | 675 nM | < 200 nM | 
COc1cc(/C=C2\CCCN([C@@H](C)c3ccc(F)cc3)C2=O)ccc1-n1cnc(C)c1 |  |  | IC50 [13]: 42 nM
Cc1cn(-c2ccc(Nc3nc4c(s3)CCCC4c3ccccc3)cc2F)cn1 (stereo not drawn) | 52 nM | < 500 nM | 
Cc1cc(-c2ccc(Nc3nc4c(s3)CCCC4c3ccccc3)cc2)nc(C)n1 (stereo not drawn) | 483 nM | < 500 nM | 
COc1cc(Nc2nc3c(s2)CCCC3c2ccccc2)ccc1-c1cnn(C)c1 (stereo not drawn) | 244 nM | < 500 nM | Activity (Mus musculus [14]): inactive
COc1cc(Nc2nc3c(s2)CCCC3c2ccccc2)ccc1C#N (stereo not drawn) | 3360 nM | < 500 nM | 
Cc1ncc(-c2ccc(Nc3nc4c(s3)CCCC4c3ccccc3)cc2)o1 (stereo not drawn) | 133 nM | < 500 nM | 
c1ccc(C2CCCc3sc(Nc4ccc(-c5ccnnc5)cc4)nc32)cc1 (stereo not drawn) | 376 nM | < 500 nM | 
Cc1cn(-c2ccc(Nc3nc4c(s3)CCCC4c3ccccc3)cc2C)cn1 (stereo not drawn) | 733 nM | < 500 nM | 
Cc1cn(-c2ccc(Nc3nc4c(s3)CCCC4c3ccccc3)cc2C#N)cn1 (stereo not drawn) | 123 nM | < 200 nM | 
COc1ccc(Br)cc1-c1csc(Nc2ccc(-n3cnc(C)c3)c(OC)c2)n1 | 898 nM | < 500 nM | IC50 (Cytochrome P450 3A4): 2200 nM
COc1cc(Nc2nc3c(s2)CCCC3c2ccccc2)ccc1-c1cnc(C)o1 (stereo not drawn) | 86 nM | < 500 nM | Activity (Mus musculus [9]): 47%
COc1cc(Nc2nc(C)c(Cc3cccc(Cl)c3)s2)ccc1-c1cnco1 | 815 nM | < 500 nM | IC50 [15]: 400 nM; IC50 (Gamma-secretase [16]): 3700 nM; EC50 (Gamma-secretase [17]): 1500 nM; Activity [18]: inactive; Activity [19]: inactive
Cc1cn(-c2ccc(Nc3nc4c(s3)CCCC4c3ccccc3)cc2)cn1 (stereo not drawn) | 133 nM | < 500 nM | 
